Measurements from article PMC3149845 (The Journal of neuroscience : the official journal of the …, 2011).
Entries after “also recorded” stand apart in the source; their conditions may differ. Peptide text beside a SMILES is read from it.

How the values were obtained:
hTas1R2/smTas1R3 = target: T1, hTas1R2/smTas1R3 (Homo sapiens, UniProt Q8TE23); test: Ca2+ mobilization, mismatched receptor; assay type: cell-based, human/squirrel monkey; settings: aspartame 10mM, neotame 1mM, sucralose 2 mM, D-tryptophan 5mM, sucrose 150mM; vs control / wild type human receptor
T1 sequence (Q8TE23 20-839): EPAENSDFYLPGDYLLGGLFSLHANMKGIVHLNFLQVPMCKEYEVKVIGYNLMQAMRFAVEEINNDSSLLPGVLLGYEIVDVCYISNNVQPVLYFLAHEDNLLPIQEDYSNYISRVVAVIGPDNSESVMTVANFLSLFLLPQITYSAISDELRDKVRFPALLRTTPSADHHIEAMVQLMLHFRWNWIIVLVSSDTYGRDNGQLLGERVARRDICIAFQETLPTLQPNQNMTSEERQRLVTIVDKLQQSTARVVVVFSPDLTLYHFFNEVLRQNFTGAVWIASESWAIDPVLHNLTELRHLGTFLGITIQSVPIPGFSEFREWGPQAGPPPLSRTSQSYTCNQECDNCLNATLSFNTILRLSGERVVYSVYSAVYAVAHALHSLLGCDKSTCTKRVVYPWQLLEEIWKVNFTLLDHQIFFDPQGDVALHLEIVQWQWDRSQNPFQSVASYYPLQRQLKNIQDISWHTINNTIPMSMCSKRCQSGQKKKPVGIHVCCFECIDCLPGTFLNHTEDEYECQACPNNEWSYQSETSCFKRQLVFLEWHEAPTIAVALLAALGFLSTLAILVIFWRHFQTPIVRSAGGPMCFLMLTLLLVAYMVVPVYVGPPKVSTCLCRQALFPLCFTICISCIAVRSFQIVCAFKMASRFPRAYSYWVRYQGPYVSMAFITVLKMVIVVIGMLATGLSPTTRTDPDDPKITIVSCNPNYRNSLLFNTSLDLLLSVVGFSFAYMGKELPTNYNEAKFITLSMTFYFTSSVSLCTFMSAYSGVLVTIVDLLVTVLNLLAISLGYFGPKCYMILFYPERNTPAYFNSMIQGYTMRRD
Method in brief: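 Transfected HEK293E cells (50,000/well; 0.06 μg Tas1R plasmid and 0.06 μg Gα16-gust44 per well) were medium-changed at 20 h, then loaded after 24 h with 3 μM Fluo-4 AM in HBSS/20 mM HEPES for 1 h. Tastant added 30 s into scan; fluorescence (ex 488/em 525 nm) read every 2 s for 150 s. ΔF/F normalized to the hTas1R2/hTas1R3 sucralose response; three independent experiments; unpaired t test.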

[1] = target: T2, h(1–572)smTas1R2 + hTas1R3 (Homo sapiens, UniProt Q8TE23, A658V/A782V/G696S/I595M/I692T/L639V/L764F/L798F/M682V/M697L/P624L/P678S/P710T/Q592E/S703N/S784D/T716M/V687A/V718I/V741A); test: Ca2+ mobilization, chimera receptor; assay type: cell-based, human/squirrel monkey; settings: aspartame 10mM, neotame 1mM, sucralose 2 mM; compared with hTas1R2/hTas1R3
T2 sequence (Q8TE23 20-839 Q592E/I595M/P624L/L639V/A658V/P678S/M682V/V687A/I692T/G696S/M697L/S703N/P710T/T716M/V718I/V741A/L764F/A782V/S784D/L798F): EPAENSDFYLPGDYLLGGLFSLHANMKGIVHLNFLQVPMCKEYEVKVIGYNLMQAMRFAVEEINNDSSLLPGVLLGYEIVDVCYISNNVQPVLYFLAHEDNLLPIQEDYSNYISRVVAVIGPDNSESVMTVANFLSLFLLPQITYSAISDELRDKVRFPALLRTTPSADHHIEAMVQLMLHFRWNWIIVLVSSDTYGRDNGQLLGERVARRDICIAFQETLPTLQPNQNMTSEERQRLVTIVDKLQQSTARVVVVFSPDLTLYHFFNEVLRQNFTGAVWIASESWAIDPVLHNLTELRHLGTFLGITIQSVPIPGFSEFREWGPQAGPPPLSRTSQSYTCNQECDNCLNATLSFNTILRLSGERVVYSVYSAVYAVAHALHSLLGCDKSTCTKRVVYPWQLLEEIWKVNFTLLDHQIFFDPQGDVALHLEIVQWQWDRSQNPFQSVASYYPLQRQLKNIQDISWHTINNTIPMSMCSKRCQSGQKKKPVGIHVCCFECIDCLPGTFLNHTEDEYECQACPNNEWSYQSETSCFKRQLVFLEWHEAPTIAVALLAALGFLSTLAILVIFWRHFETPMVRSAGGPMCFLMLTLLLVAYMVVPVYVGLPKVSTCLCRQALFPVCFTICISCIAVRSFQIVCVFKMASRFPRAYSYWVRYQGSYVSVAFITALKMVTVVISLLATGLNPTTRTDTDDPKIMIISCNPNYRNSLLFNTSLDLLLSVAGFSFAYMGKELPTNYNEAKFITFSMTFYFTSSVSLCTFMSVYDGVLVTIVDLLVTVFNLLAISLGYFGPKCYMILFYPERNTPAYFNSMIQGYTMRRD
T2 sequence (Q7RTX0 21-852 partner): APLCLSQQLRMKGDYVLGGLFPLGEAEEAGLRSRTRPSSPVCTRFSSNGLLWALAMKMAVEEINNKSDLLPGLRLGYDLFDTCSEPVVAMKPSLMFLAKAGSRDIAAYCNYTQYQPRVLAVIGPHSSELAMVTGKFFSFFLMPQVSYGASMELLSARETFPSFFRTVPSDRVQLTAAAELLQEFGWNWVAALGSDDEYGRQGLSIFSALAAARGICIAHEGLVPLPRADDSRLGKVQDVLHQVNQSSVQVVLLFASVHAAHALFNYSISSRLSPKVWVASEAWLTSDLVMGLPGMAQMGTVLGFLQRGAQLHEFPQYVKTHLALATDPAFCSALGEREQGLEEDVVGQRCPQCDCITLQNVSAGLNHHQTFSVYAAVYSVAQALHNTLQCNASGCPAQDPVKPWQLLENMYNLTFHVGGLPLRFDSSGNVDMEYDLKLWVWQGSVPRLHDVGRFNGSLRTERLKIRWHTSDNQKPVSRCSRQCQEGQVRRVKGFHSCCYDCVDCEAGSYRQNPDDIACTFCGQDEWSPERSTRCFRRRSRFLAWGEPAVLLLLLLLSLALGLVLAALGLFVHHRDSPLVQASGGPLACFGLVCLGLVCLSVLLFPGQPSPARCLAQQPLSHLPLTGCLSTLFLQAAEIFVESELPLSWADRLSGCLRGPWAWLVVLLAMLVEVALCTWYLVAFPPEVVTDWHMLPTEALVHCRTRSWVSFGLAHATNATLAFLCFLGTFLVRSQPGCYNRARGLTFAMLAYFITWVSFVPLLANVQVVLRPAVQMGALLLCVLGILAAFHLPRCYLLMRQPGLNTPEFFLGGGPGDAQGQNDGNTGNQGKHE
Method in brief: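 HEK293E cells grown at 37°C in Opti-MEM with 5% FBS and seeded at 50,000/well. Cells co-lipofected with Tas1R plasmids and Gα16-gust44 (0.06 μg each per well); medium changed at 20 h, assayed 24 h later. Cells loaded 1 h with Fluo-4 AM in HEPES-buffered HBSS. Tastant added at 30 s; fluorescence (ex 488/em 525 nm) read every 2 s for 150 s more. ΔF/F normalised to human receptor maximal sucralose response; mean ± SEM, three independent experiments.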

Row | Compound | calcium response to sweetener (hTas1R2/smTas1R3) | calcium response to sweetener [1]
1 | COC(=O)[C@H](Cc1ccccc1)NC(=O)[C@@H](N)CC(=O)O [aspartame, L-α-aspartly-L-phenylalanine methyl ester] (H-Asp-Phe-OMe) | able to respond; also recorded: reduced responses | significantly reduced responses; also recorded: significant reduction of the response
2 | COC(=O)[C@H](Cc1ccccc1)NC(=O)[C@H](CC(=O)O)NCCC(C)(C)C [neotame] | able to respond | significantly reduced responses; also recorded: significant reduction of the response
3 | OC[C@H]1O[C@H](O[C@]2(CCl)O[C@H](CCl)[C@@H](O)[C@@H]2O)[C@H](O)[C@@H](O)[C@H]1Cl [sucralose] | reduced responses | significant reduction of the response
